The list is not random: actives were taken first. Their share in the collection is about 3.1%.
Ecoli rRNA inh = inhibits bacterial ribosomal RNA function over humanized ribosomes. E. coli WT GFP vs humanized-ribosome RFP mutants, fluorescence, 24 h; stronger effect = lower value; DMSO median 0, no signal -100. GFP signal change (wild-type ribosome), % (no concentration beside the values). 350,000 compounds, 1.6% hits. AID 720706;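 active = significant combined selectivity score with lowered wild-type GFP, culture density cut under 30%, mutant RFP and density less affected; inactive = any of these conditions unmet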
S100A4 MyoIIA = blocks human S100A4 binding to myosin IIA peptide; P26447; S100A4/TAMRA-MyoIIA peptide fluorescence polarization; inhibition, % at 10.7 µM; 360,000 compounds, 0.14% hits;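 active = mean inhibition of at least 70% across replicates, with every replicate also reaching that level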
Target sequence (P26447 whole entry, looked up): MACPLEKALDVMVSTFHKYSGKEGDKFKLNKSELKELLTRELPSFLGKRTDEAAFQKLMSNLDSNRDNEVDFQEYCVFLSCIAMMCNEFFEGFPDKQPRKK
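Test system: S100A4 monomer protein; Medium: HEPES pH 7.2 with CaCl2, KCl, NaCl, DTT, Triton; Probe or stimulus: TAMRA-labelled myosin IIA heavy-chain peptide probe, 5 nM; Doses: one dose per compound; Times: polarization read 5 min after assay mix addition, stable 5–60 min; Benchmarks: neutral control DMSO, positive control TFP.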
SIRT5 inh = inhibitors of human sirtuin-5 desuccinylase; inhibition, % at 15 µM; Purified SirT5, succinyl-peptide AMC, trypsin-coupled fluorescence; 330,000 compounds, 1.1% hits; in the data active = inhibition above about 15%
Target sequence (Q9NXA8 whole entry, looked up): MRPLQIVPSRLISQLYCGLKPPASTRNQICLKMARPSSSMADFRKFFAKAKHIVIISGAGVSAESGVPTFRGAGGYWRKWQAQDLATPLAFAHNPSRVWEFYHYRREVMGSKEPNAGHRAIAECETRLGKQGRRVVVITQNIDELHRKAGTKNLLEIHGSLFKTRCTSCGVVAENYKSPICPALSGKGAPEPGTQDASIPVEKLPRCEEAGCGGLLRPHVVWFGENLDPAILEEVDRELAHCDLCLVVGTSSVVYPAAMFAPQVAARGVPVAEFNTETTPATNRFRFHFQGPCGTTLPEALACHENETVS
CFTR F508del cor = CFTR F508del correction in bronchial cells | CFBE cells, YFP halide quenching; stimulated with forskolin plus potentiator P3; % fluorescence drop versus neutral controls | activity (quench increase), % at 7.58 µM | 350,000 compounds, 0.36% hits | AID 720511;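 active = mean added fluorescence quench of at least 8% versus neutral control, with both replicates also reaching 8%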;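 also: cells transiently co-express mutant CFTR-F508del with the halide-sensitive YFP; corrector assay measuring rescue of mutant channel to the surface after 24 h compound exposure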
ERAP1 inh = ERAP1 (human) enzyme inhibition; Q9NZ08; recombinant ERAP1, Leu-AMC fluorescence, 60 min; inhibition, % at 10.7 µM; 340,000 compounds, 0.15% hits;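 active = mean replicate inhibition of at least 30%, or all replicates individually reaching that 30% level; inactive = mean below 30% and not every replicate reaching it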;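 also: 0% = neutral control wells and 100% = L-leucinethiol positive control wells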
Starred values were filed as active, the others as inactive; nt = no result given.

SMILES	Ecoli rRNA inh	S100A4 MyoIIA	SIRT5 inh	CFTR F508del cor	ERAP1 inh
C[C@H]1CN([C@@H](C)CO)C(=O)c2cc(C#Cc3cccc(F)c3)cnc2O[C@@H]1CN(C)CC1CCCC1	nt	-1	23*	-2	0
Cc1ccc(S(=O)(=O)N(C)C[C@@H]2OCCCC[C@H](C)Oc3ccc(NS(=O)(=O)c4ccc(Cl)cc4)cc3C(=O)N([C@H](C)CO)C[C@@H]2C)cc1	1	-7	19*	0	-1
CC(=O)N(C)C[C@@H]1Oc2ncc(-c3ccc(C)cc3)cc2C(=O)N([C@H](C)CO)C[C@@H]1C	7	3	-3	-1	2
COc1ccccc1C#CC1=CC(=O)CC(C)(C)C1	-23*	8	-3	-3	nt
COc1cc(-c2cnc3c(NC=O)cc(-c4cccc(C(F)(F)F)c4)cn23)cc(OC)c1OC	-2	-1	nt	8.7*	-1
CCOc1ccc2nc(NC(=O)CS(=O)(=O)c3ccc(C)cc3)sc2c1	-26*	-1	32*	nt	-3
O=C(Nc1cccc(Cl)c1)N1C[C@H]2[C@@H](c3ccccc31)[C@H](CO)N2C(=O)C1CC1	-16	12	-2	0	-3
Cc1cc(Br)ccc1SCC(=O)OC/C(O)=C(\C#N)c1nc2ccccc2[nH]1	15	15	21*	-12	-1
CCn1cc(C(=O)N(C)c2ccccc2F)c2cc(OC)c(OC)cc2c1=O	1	0	-1	1	-2
Cc1noc(C)c1NC(=O)Nc1ccc2c(c1)C(=O)N([C@H](C)CO)C[C@@H](C)[C@@H](CN(C)C(=O)NC1CCCCC1)OCCCC[C@@H](C)O2	-1	-13	3	-1	1
C#C[C@]1(O)CC[C@H]2[C@@H]3CCc4cc(OC)ccc4[C@H]3CC[C@@]21C	nt	-1	0	8.4*	-1
COc1ccc(N2CCN(C(=O)c3ccc4c(c3)CC(c3ccccc3)OC4=O)CC2)cc1 (stereo not given)	2	2	-2	1	-5
COc1ccc(NC(=S)NCCc2ccccc2)c(OC)c1	-16	4	2	-1	3
O=C(C[C@H]1CC[C@@H](NS(=O)(=O)c2ccccc2)[C@@H](CO)O1)NCc1ccncn1	-1	-7	21*	0	0
C[C@@H]1CN([C@H](C)CO)C(=O)c2cc(NC(=O)c3ccccc3)ccc2O[C@@H](C)CCCCO[C@H]1CN(C)Cc1ccncc1	-6	5	4	-1	-1
CC(C)NC(=O)Nc1ccc2c(c1)C(=O)N([C@@H](C)CO)C[C@@H](C)[C@@H](CN(C)C(=O)c1ccccc1)OCCCC[C@@H](C)O2	-2	-24	4	0	-1
C[C@H]1CN([C@@H](C)CO)C(=O)c2cccc(NC(=O)c3ccc(-c4nccs4)cc3)c2O[C@H]1CN(C)Cc1ccc(C(F)(F)F)cc1	-3	-3	17*	-2	0
COc1ccc(CN(C)C[C@H]2Oc3ccc(NC(=O)CCN4CCOCC4)cc3C(=O)N([C@H](C)CO)C[C@@H]2C)cc1	5	-3	6	2	0
C#C[C@]1(O)CC[C@H]2[C@@H]3CCc4cc(OC5CCCC5)ccc4[C@H]3CC[C@@]21C	22	1	5	8.7*	-4
CNC[C@H]1Oc2ccc(NS(C)(=O)=O)cc2CC(=O)N(C)C[C@H]1C	2	nt	nt	nt	nt
O=C(C[C@@H]1CC[C@@H](NS(=O)(=O)c2ccc(F)cc2)[C@@H](CO)O1)N1CCC(Cc2ccccc2)CC1	5	4	28*	4	1
C/C(=N\NC(=O)c1cccc(O)c1)c1cccc(NC(=O)c2ccc(F)cc2)c1	-6	-3	-2	2	2
CCC(=O)NC[C@@H]1[C@H](c2ccccc2)[C@H](CO)N1C(=O)C1CC1	1	21	5	4	1
O=C1OC(c2ccccc2)Cc2cc(C(=O)N3CCN(c4ccc(F)cc4)CC3)ccc21 (stereo not given)	-29*	-19	-4	0	-6
COc1ccc(S(=O)(=O)NNC(=S)NCCc2ccccc2)c(OC)c1	-25*	-12	-1	0	-2
SMILES	Ecoli rRNA inh	S100A4 MyoIIA	SIRT5 inh	CFTR F508del cor	ERAP1 inh
COc1ccc(CC(=O)Nc2ccc(C)c(S(=O)(=O)N3CCCCCC3)c2)cc1	1	-6	-3	-1	-8
COc1ccccc1Nc1c2c(nc3ccccc13)CCC2	4	-1	2	9.8*	-4
C/C(=N\NC(=O)c1ccc(O)cc1)c1ccc(N2CCOCC2)cc1	3	0	5	0	6
O=C(C1CCCO1)N1CCN(C(=S)Nc2ccc(F)c(Cl)c2)CC1 (stereo not given)	-29*	11	-1	1	2
C[C@H](CO)N1C[C@H](C)[C@H](CN(C)Cc2ccc(C(F)(F)F)cc2)Oc2c(NC(=O)c3ccc(-c4nccs4)cc3)cccc2C1=O	-6	5	16*	0	0
O=C(C[C@@H]1C=C[C@H](NC(=O)C2CCOCC2)[C@H](CO)O1)NCc1ccccc1Cl	4	6	3	1	0
Cc1ccc(S(=O)(=O)N(C)C[C@@H]2OCCCC[C@@H](C)Oc3ccc(NS(=O)(=O)c4ccc(Cl)cc4)cc3C(=O)N([C@H](C)CO)C[C@H]2C)cc1	1	-46	23*	2	0
CN(C)CC(=O)Nc1ccc2c(c1)[C@@H]1C[C@@H](CC(=O)NCc3ccncc3)O[C@@H](CO)[C@@H]1O2	4	7	-7	0	-2
CO[C@@H]1CN(C)C(=O)c2cc(NS(C)(=O)=O)ccc2OC[C@H](C)N(C(=O)C2CCC2)C[C@@H]1C	1	1	-4	-2	1
Cc1ccc(NC(=O)COc2ccccc2)cc1S(=O)(=O)N1CCCCCC1	-14	-5	0	3	-1
Cc1ccc(S(=O)(=O)N(C)C[C@H]2OCCCC[C@H](C)Oc3ccc(NS(=O)(=O)c4ccc(Cl)cc4)cc3C(=O)N([C@H](C)CO)C[C@H]2C)cc1	0	-2	26*	2	0
Cc1cccc(N2CCN(Cc3cn(C)nc3-c3ccccc3F)CC2)n1	13	0	-5	9.1*	2
C/C(=N\NC(=O)c1ccc(N/N=C(\C)c2ccc(O)cc2)cc1)c1ccc(O)cc1	-21*	-3	-3	2	0
CN(CC(=O)Nc1ccccc1C(F)(F)F)C(=O)c1ccc(N2C(=O)CCC2=O)cc1	0	0	17*	1	-1
CCCc1cc(=O)[nH]c(SCC(=O)Nc2ccc(OC)c(S(=O)(=O)N3CCCCC3)c2)n1	-22*	1	-19	0	-12
